Results on 57 sequences are retold here after the array DNA melting data of Ke et al. (doi:10.1101/2024.01.08.574731).

The nature of data set [1]: melting temperature; fluorescence melt of hairpins on a sequencing array, two-state fit, raised by 9.35 °C to match UV melts. To be noted: sodium 0.088 M. In outline:
(§1)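 With Cy3 and quencher oligos annealed, library hairpins on a sequenced MiSeq flow cell were imaged for Cy3 fluorescence in 50 mM Na-HEPES pH 8.0, 25 mM NaCl, in 2.5 °C steps up to 60 °C. Melting temperature and folding enthalpy were derived from bootstrapped two-state fits of signals normalised to pre-quench Cy3 and to control constructs. Four replicates were combined by inverse variance, with fitted temperatures raised by 9.35 °C to match UV melts.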

The nature of data set [2]: folding enthalpy; higher = less favourable; fluorescence melt of hairpins on a sequencing array, two-state fit. To be noted: sodium 0.088 M. Summed up:
as §1

For GATCGGTCTCCGATC ((((((...)))))), the Tm in data set [1] worked out at 57.4 °C. Besides, the folding enthalpy in data set [2] was -180 kJ/mol.
For GATCGGTCTGCCGATC ((((((....)))))), the Tm in data set [1] was found to be 62.1 °C. Also, the folding enthalpy in data set [2] is -175 kJ/mol.
Turning to GATCGGTGGACCGATC ((((((....)))))), the Tm in data set [1] was determined as 57.2 °C. The folding enthalpy in data set [2] is -133 kJ/mol.
The corresponding values for GATCGGTTAACCGATC ((((((....)))))) are 58.8 °C and -198 kJ/mol.
The corresponding values for GATCGGTTATCCGATC ((((((....)))))) are 58.9 °C and -154 kJ/mol.
In the same order, the values of GATCGGTTGTCCGATC ((((((....)))))) are 57.1 °C and -141 kJ/mol.
For GATCGTAAAAACGATC ((((((....)))))), in data set [1], the Tm was 50.3 °C. The folding enthalpy in data set [2] is -133 kJ/mol.
The corresponding values for GATCGTAATCACGATC ((((((....)))))) are 53.2 °C and -191 kJ/mol.
GATCGTAATTACGATC ((((((....)))))): the Tm in data set [1] is 56.3 °C. Also, the folding enthalpy in data set [2] was -151 kJ/mol.
The corresponding values for GATCGTACACACGATC ((((((....)))))) are 54.4 °C and -170 kJ/mol.
The corresponding values for GATCGTACGGACGATC ((((((....)))))) are 54.4 °C and -191 kJ/mol.
With GATCGTACTACGATC ((((((...)))))), in data set [1], the Tm was 56.5 °C. Moreover, the folding enthalpy in data set [2] is -152 kJ/mol.
On to GATCGTACTGACGATC ((((((....)))))), for which the Tm in data set [1] amounted to 55.2 °C. In data set [2], the folding enthalpy was -152 kJ/mol.
As for GATCGTAGCCACGATC ((((((....)))))), the Tm in data set [1] turned out to be 56.2 °C. The folding enthalpy in data set [2] is -164 kJ/mol.
In the same order, the values of GATCGTATAACGATC ((((((...)))))) are 55.7 °C and -198 kJ/mol.
The corresponding values for GATCGTATCAACGATC ((((((....)))))) are 55 °C and -149 kJ/mol.
Regarding GATCGTATCACGATC ((((((...)))))), the Tm in data set [1] came to 58.4 °C. The folding enthalpy in data set [2] was -157 kJ/mol.
Take GATCGTATCTACGATC ((((((....)))))): the Tm in data set [1] was 57.6 °C. Besides, the folding enthalpy in data set [2] was -159 kJ/mol.
Turning to GATCGTATGAACGATC ((((((....)))))), in data set [1], the Tm was determined as 53.6 °C. In data set [2], the folding enthalpy is -130 kJ/mol.
In the same order, the values of GATCGTCAAAACGATC ((((((....)))))) are 55.1 °C and -167 kJ/mol.
In the same order, the values of GATCGTCACACGATC ((((((...)))))) are 57 °C and -158 kJ/mol.
In the same order, the values of GATCGTCATACGATC ((((((...)))))) are 57.5 °C and -141 kJ/mol.
Turning to GATCGTCCCAACGATC ((((((....)))))), the Tm in data set [1] was 55.6 °C. For the same sequence, in data set [2], the folding enthalpy is -168 kJ/mol.
GATCGTCCCCACGATC ((((((....)))))): in data set [1], the Tm is 53.9 °C. The folding enthalpy in data set [2] is -175 kJ/mol.
Regarding GATCGTCCGCACGATC ((((((....)))))), in data set [1], the Tm came to 54.4 °C. Besides, the folding enthalpy in data set [2] was -166 kJ/mol.
In the case of GATCGTCCGTACGATC ((((((....)))))), the Tm in data set [1] came out at 54.9 °C. For the same sequence, the folding enthalpy in data set [2] was -198 kJ/mol.
For GATCGTCGATACGATC ((((((....)))))), the Tm in data set [1] was 54.7 °C. For the same sequence, the folding enthalpy in data set [2] is -161 kJ/mol.
In the same order, the values of GATCGTCGGAACGATC ((((((....)))))) are 52.7 °C and -114 kJ/mol.
In the case of GATCGTCGGGACGATC ((((((....)))))), the Tm in data set [1] stood at 61.7 °C. Moreover, in data set [2], the folding enthalpy is -173 kJ/mol.
The corresponding values for GATCGTCTAACGATC ((((((...)))))) are 55.6 °C and -162 kJ/mol.
In the case of GATCGTCTGTACGATC ((((((....)))))), in data set [1], the Tm was 55.7 °C. Moreover, the folding enthalpy in data set [2] is -160 kJ/mol.
In the same order, the values of GATCGTCTTTACGATC ((((((....)))))) are 55.2 °C and -144 kJ/mol.
The corresponding values for GATCGTGAATACGATC ((((((....)))))) are 61.7 °C and -147 kJ/mol.
The corresponding values for GATCGTGATACGATC ((((((...)))))) are 57.2 °C and -150 kJ/mol.
As for GATCGTGCATACGATC ((((((....)))))), in data set [1], the Tm stood at 60.5 °C. The folding enthalpy in data set [2] was -158 kJ/mol.
In the case of GATCGTGCCACGATC ((((((...)))))), in data set [1], the Tm is 57.8 °C. Moreover, the folding enthalpy in data set [2] was -150 kJ/mol.
The corresponding values for GATCGTGCCTACGATC ((((((....)))))) are 57.4 °C and -144 kJ/mol.
As for GATCGTGCGGACGATC ((((((....)))))), the Tm in data set [1] was determined as 54.4 °C. The folding enthalpy in data set [2] is -161 kJ/mol.
The corresponding values for GATCGTGGAAACACAATC (((.(((....))).))) are 34.3 °C and -73.7 kJ/mol.
Consider GATCGTGGAAACACGACC (.(((((....))))).), for which the Tm in data set [1] was 41.7 °C. Further, the folding enthalpy in data set [2] was -55.5 kJ/mol.
In the same order, the values of GATCGTGGAAACACGGTC ((.((((....)))).)) are 52.7 °C and -122 kJ/mol.
The corresponding values for GATCGTGGAAACGCGATC (((((.(....).))))) are 55.6 °C and -167 kJ/mol.
In the same order, the values of GATCGTGGCAACGATC ((((((....)))))) are 67.6 °C and -137 kJ/mol.
For the sequence GATCGTGGGACGATC ((((((...)))))), the Tm in data set [1] was determined as 53.8 °C. Also, the folding enthalpy in data set [2] was -126 kJ/mol.
Consider GATCGTGGTAACGATC ((((((....)))))), for which, in data set [1], the Tm was 66.1 °C. In addition, the folding enthalpy in data set [2] is -164 kJ/mol.
As for GATCGTGGTGACGATC ((((((....)))))), the Tm in data set [1] was found to be 57.6 °C. In addition, in data set [2], the folding enthalpy is -164 kJ/mol.
As to GATCGTGTAAACGATC ((((((....)))))), in data set [1], the Tm came to 66.5 °C. The folding enthalpy in data set [2] was -176 kJ/mol.
Consider GATCGTGTACACGATC ((((((....)))))), for which the Tm in data set [1] turned out to be 63.6 °C. Besides, the folding enthalpy in data set [2] was -215 kJ/mol.
In the same order, the values of GATCGTGTCAACGATC ((((((....)))))) are 67.6 °C and -163 kJ/mol.
With GATCGTTCCAACGATC ((((((....)))))), the Tm in data set [1] is 58.6 °C. Also, in data set [2], the folding enthalpy is -165 kJ/mol.
The corresponding values for GATCGTTCGCACGATC ((((((....)))))) are 54.2 °C and -159 kJ/mol.
The corresponding values for GATCGTTGAAACGATC ((((((....)))))) are 54.8 °C and -164 kJ/mol.
For the sequence GATCGTTGACACGATC ((((((....)))))), the Tm in data set [1] is 52.6 °C. Besides, the folding enthalpy in data set [2] was -160 kJ/mol.
The corresponding values for GATCGTTGGCACGATC ((((((....)))))) are 52.5 °C and -134 kJ/mol.
As to GATCGTTTGAACGATC ((((((....)))))), in data set [1], the Tm stood at 54.2 °C. For the same sequence, the folding enthalpy in data set [2] is -122 kJ/mol.
Consider GATCTAAAAATAGATC ((((((....)))))), for which the Tm in data set [1] was determined as 28.2 °C. In addition, in data set [2], the folding enthalpy is -44.4 kJ/mol.
Turning to GATCTAAACTTAGATC ((((((....)))))), the Tm in data set [1] turned out to be 42.2 °C. The folding enthalpy in data set [2] is -155 kJ/mol.
